Data reported in PubChem BioAssay.
Calls of active or inactive are those of the source.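 How the source made its calls, unless noted: active means a full or partial loss of lipid-probe fluorescence in the fish gall bladder, intestine or both, judged by eye; inactive means no fluorescence loss, or compound toxic to the fish.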

Legend:
[1] = inhibitors of TNFa-induced NFkB p65 translocation, primary screen, imaging, HUVEC, MLSMR starter and 10KST1 sets (AID 438;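 active means inhibition above 20% together with a positive visual image hit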;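 further: compound added about 3h40 before a 20 min TNFalpha stimulation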;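 on inhibition: signal is the nuclear over cytoplasmic p65 intensity ratio per well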); details: HUVEC TNFa-induced p65 nuclear translocation; cell count: measured here: nuclei count (cytotoxicity indicator), at 2.08 µM; inhibition: at 2 µM, stronger effect = higher value, 0% TNFa-plus-vehicle, 100% no-TNFa wells
[2] = endothelial E-selectin expression blockers – imaging, HUVEC, immunofluorescence, MLSMR starter and 10KST1 sets, primary screen (AID 487;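 active means visually confirmed hit in the image check and inhibition above 20%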;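 on inhibition: signal is fraction of cell area covered by stained E-selectin grains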;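 on nuclei count: 100% = median nuclei count of all wells on the same plate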); details: HUVEC TNFalpha-induced E-selectin immunofluorescence imaging, at 2 µM; inhibition: stronger effect = higher value; nuclei count: measured here: cell number, toxicity
[3] = Primary imaging screen for DUSP6 inhibitors that restore phospho-Erk in transfected HeLa cells, chemical complementation (AID 609;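 active means compounds giving at least 50% inhibition in the cell-based MKP-3 phosphatase rescue imaging test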;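 on inhibition: phospho-Erk level distribution per well compared with pooled transfected vehicle control wells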); details: HeLa MKP-3 transfected, phospho-Erk imaging KS statistic, at 10 µM, cells stimulated with TPA for 15 min
[4] = target: Dual specificity protein phosphatase 6 (Homo sapiens) (UniProt Q16828); experiment: as above; details: HeLa MKP-3 transfected, phospho-Erk imaging KS statistic; at 10 µM; stronger effect = higher value; cells stimulated with TPA for 15 min
[5] = target: Voltage-gated potassium channel subunit beta-2 (Rattus norvegicus) (UniProt P62483); experiment: inhibitors of rat Kvbeta2 reductase activity – biochemical, NADPH fluorescence, primary screen (AID 622;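 active means fluorescence slope higher than the sample average by over 3 SD, cut at about -0.22 in these data, passing the limit was not always enough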;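 further: slope of raw intensity against log time taken from 70 to 1610 s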); details: recombinant KvBeta, 4-cyanobenzaldehyde reduction, at 10 µM, stronger effect = higher value
[6] = target: Voltage-gated potassium channel subunit beta-2 (Rattus norvegicus) (UniProt P62483); experiment: enhancers of rat Kvbeta2 NADPH turnover – biochemical, NADPH fluorescence, primary screen (AID 623;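 active means NADPH fluorescence slope more negative than the mean of all samples by about 3 SD, 99.7% confidence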;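 further: fluorescence intensity change per second fitted from 20 to 320 s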); details: Recombinant KvBeta, NADPH fluorescence decrease slope, 10 min; at 10 µM; stronger effect = lower value
[7] = target: Muscarinic acetylcholine receptor M4 (Homo sapiens) (UniProt P08173); experiment: M4-linked GIRK flux change, two-sided – cell-based, HEK293 M4/GIRK, thallium flux, BTC-AM, M4 allosteric agonist project, primary screen (AID 625;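 active means fluorescence slope after compound addition differing from the mean of all tested samples at 99.7% confidence, mostly higher but some lower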;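 further: thallium influx through GIRK channels coupled to M4 in HEK293 cells with BTC-AM dye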); details: at 10 µM, actives lie on both sides
How it was run: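 System: HEK293 cells with M4 receptor and GIRK channels | Incubation: Cells overnight at 37 °C, BTC-AM loading 1 h, reads 2 min total | Technique: Kinetic BTC-AM fluorescence sampled at 1 Hz, 10 s pre-addition baseline | Measure: Post-addition slope, 15–24 s, of baseline-normalized fluorescence | Control set: Carbachol positive, DMSO negative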

[8] = inhibitors of larval lipid processing in zebrafish, primary screen, whole organism, PED6 fluorescence, gall bladder and intestine (AID 686); details: Zebrafish larvae PED6 lipid processing, fluorescence scoring; screened at 20 µM (by protocol);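 further: larvae 5 to 7 days old with five fish per well; signal comes from phospholipase A2 cleavage of quenched PED6 carried via bile; overnight exposure to compound and PED6 before scoring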
How it was run: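 Test system – live zebrafish larvae aged 5-7 days, whole organism · Buffer or medium – E3 fish medium · Reagent – quenched phospholipase substrate PED6, 100 nM final, ingested by larvae · Doses – 20 µM single dose · Incubation – overnight compound and PED6 incubation · Technique – visual fluorescence microscopy scoring of gall bladder, gut · Read-out basis – visual per-well fluorescence inhibition score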

[9] = loss of swimming-algae plug formation – whole organism, Chlamydomonas reinhardtii, WT vs cilia-less mutant, absorbance, 96-well, primary screen (AID 463189;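 active means inhibition at or above 50% relative to wild type and mutant plate controls; inactive means inhibition below 50%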;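 further: 0% = wild type cc124 cells in DMSO and 100% = ciliumless bld1 mutant cells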); details: Chlamydomonas reinhardtii gravitaxis, OD600 absorbance, 2 days; at 10 µM; stronger effect = higher value
[10] = measured here: cell density z-score
[11] = measured here: nuclear c-Myc green intensity z-score
[12] = measured here: nuclear pErk red intensity z-score, stronger effect = higher value

Sequence of Voltage-gated potassium channel subunit beta-2 (Rattus norvegicus) (P62483 whole entry, looked up): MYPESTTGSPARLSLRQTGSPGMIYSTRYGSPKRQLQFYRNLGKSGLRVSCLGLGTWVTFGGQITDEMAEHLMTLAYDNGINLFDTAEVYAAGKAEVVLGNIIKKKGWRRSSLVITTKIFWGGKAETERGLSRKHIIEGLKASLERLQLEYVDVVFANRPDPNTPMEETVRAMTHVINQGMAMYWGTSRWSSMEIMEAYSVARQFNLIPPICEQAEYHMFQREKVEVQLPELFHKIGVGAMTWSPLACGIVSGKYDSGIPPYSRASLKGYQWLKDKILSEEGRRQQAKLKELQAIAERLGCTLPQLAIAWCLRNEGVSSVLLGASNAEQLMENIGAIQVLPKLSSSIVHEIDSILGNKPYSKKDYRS
Sequence of Dual specificity protein phosphatase 6 (Homo sapiens) (Q16828 whole entry, looked up): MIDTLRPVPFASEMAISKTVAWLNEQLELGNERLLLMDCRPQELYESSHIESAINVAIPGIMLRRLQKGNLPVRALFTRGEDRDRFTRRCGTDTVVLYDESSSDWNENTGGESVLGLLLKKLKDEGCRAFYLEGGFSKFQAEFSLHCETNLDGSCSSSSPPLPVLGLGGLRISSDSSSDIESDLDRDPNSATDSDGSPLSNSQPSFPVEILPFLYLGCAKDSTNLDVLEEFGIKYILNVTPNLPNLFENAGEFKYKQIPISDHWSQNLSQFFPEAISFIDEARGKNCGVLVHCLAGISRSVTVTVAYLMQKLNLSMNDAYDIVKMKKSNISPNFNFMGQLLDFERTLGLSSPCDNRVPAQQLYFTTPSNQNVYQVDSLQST
Sequence of Muscarinic acetylcholine receptor M4 (Homo sapiens) (P08173 whole entry, looked up): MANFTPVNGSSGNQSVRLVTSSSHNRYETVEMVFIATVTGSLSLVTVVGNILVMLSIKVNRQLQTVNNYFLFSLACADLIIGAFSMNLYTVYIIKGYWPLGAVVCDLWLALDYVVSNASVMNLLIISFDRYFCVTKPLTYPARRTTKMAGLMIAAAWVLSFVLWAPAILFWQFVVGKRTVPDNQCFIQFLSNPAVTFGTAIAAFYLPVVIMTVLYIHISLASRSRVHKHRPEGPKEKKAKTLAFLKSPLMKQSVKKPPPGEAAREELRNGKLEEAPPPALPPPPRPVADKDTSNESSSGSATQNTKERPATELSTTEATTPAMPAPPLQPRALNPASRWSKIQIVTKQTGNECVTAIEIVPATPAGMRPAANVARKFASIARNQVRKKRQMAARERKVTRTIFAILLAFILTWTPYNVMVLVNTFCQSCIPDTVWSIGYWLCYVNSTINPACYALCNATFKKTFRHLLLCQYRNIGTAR

SMILES | cell count [1] | inhibition [1] | inhibition [2] | nuclei count [2] | z-score [3, 10] | z-score [3, 11] | z-score [3, 12] | inhibition [4] | fluorescence slope [5] | NADPH fluorescence slope [6] | fluorescence slope [7] | outcome [8] | inhibition [9]
O=C1C(=O)N(Cc2cccnc2)C(c2ccccn2)/C1=C(/O)c1ccc(Br)cc1 (stereo not given) | 486 | -5.3% (inactive) | -24.5% (inactive) | 156% | 1.28 | -0.786 | -0.613 | 4.37% (inactive) | -0.457 (inactive) | -4.3e-05 (inactive) | 0.00516 (inactive) | inactive | -1.46% (inactive)
COC(=O)c1ccc(CSc2nc(N3CCOCC3)c3c(c2C#N)CC(C)(C)OC3)o1 | 563 | -4.2% (inactive) | -97.4% (inactive) | 151% | 0.813 | -0.6 | 1.8 | 1.63% (inactive) | -0.461 (inactive) | -0.000112 (inactive) | 0.00467 (inactive) | inactive | 6.95% (inactive)
Cn1c(=O)[nH]c(=O)c2c1nc(Br)n2CCSc1ncccn1 | 643 | -7.6% (inactive) | -107% (inactive) | 179% | 0.65 | -0.91 | -0.622 | -2.59% (inactive) | -0.446 (inactive) | -4.5e-05 (inactive) | 0.00519 (inactive) | inactive | 13.2% (inactive)
COC(=O)c1ccccc1OCc1cccc(C)n1 | 642 | -3.5% (inactive) | -85% (inactive) | 138% | 0.411 | 0.832 | -0.721 | 1.9e-07% (inactive) | -0.495 (inactive) | -3.1e-05 (inactive) | 0.00518 (inactive) | inactive | -11.3% (inactive)
COc1cc(C)nc(Nc2nc(C)c(C(C)=O)s2)n1 | 393 | 0% (inactive) | -89% (inactive) | 125% | 1.97 | -1.71 | -0.786 | 43.2% (inactive) | -0.456 (inactive) | -8.3e-05 (inactive) | 0.00495 (inactive) | inactive | 46.4% (inactive)
Cc1cc(=O)oc(C)c1C(=O)NCCC1=CCCCC1 | 603 | -7.1% (inactive) | -25.9% (inactive) | 114% | -1.14 | 1.4 | 1.29 | 1.63% (inactive) | -0.415 (inactive) | -3.7e-05 (inactive) | 0.00474 (inactive) | inactive | -3.01% (inactive)
COCc1[nH]nc2c1C(c1sccc1C)C(C#N)=C(N)O2 (stereo not given) | 569 | -7.1% (inactive) | -22.2% (inactive) | 170% | 1.09 | -0.767 | 0.181 | 8.31% (inactive) | -0.488 (inactive) | -2.8e-05 (inactive) | 0.00573 (inactive) | inactive | 0.653% (inactive)
Cn1c(=O)c2c3c(sc2n2c(SCC(=O)c4ccccc4)nnc12)COC(C)(C)C3 | 532 | -12.7% (inactive) | 44.5% (inactive) | 48.5% | 0.653 | -0.107 | -0.293 | 9.07% (inactive) | -0.511 (inactive) | 1.2e-05 (inactive) | 0.00374 (inactive) | inactive | 35.1% (inactive)
CCOC(=O)C(C(=O)OCC)N(C#N)c1nc(SC)nc(N(C)C)n1 | 607 | -2.8% (inactive) | 42.8% (inactive) | 86.4% | -3.26 | 2.37 | 4.3 | 33.3% (inactive) | -0.457 (inactive) | -5e-05 (inactive) | 0.00538 (inactive) | inactive | -15.2% (inactive)
CC1CCN(c2[nH]c(=S)c(C#N)c3c2CCCC3)CC1 | 383 | -5.9% (inactive) | -5.3% (inactive) | 140% | 0.378 | -0.606 | 1.46 | 1.42% (inactive) | -0.469 (inactive) | -0.000131 (inactive) | 0.00501 (inactive) | inactive | 19.3% (inactive)
COCCCNC(=O)c1c(N)n(/N=C/c2cccnc2)c2nc3ccccc3nc12 | 719 | 4.4% (inactive) | 0.4% (inactive) | 113% | -0.256 | 0.735 | 2.99 | 4.25% (inactive) | -0.253 (inactive) | -3.5e-06 (inactive) | 0.00597 (inactive) | inactive | -6.04% (inactive)
O=C(Oc1cccnc1)c1ccco1 | 545 | -0.5% (inactive) | 2.1% (inactive) | 99% | -1.51 | 1.45 | 1.18 | -3.95% (inactive) | -0.449 (inactive) | -4.3e-05 (inactive) | 0.00414 (inactive) | inactive | -17% (inactive)
COc1ccc(OC)c(C2C(C(=O)c3sc(C)nc3C)=C(O)C(=O)N2CCN2CCOCC2)c1 (stereo not given) | 369 | 2.2% (inactive) | 35.1% (inactive) | 148% | -0.927 | -0.477 | 2.22 | -4.78% (inactive) | -0.46 (inactive) | -0.000134 (inactive) | 0.00498 (inactive) | inactive | 14.2% (inactive)
CC(=O)C1=C(O)C(=O)N(c2ccc(Br)cn2)C1c1ccccc1F (stereo not given) | 545 | -2.5% (inactive) | -45.7% (inactive) | 131% | 1.35 | -1.7 | -1.31 | 3.97% (inactive) | -0.454 (inactive) | -3.5e-05 (inactive) | 0.00688 (inactive) | inactive | 1.29% (inactive)
CCCCc1[nH]c(=O)c(C#N)c2c1CSC(C)(C)C2 | 551 | 0.5% (inactive) | -122% (inactive) | 132% | 0.749 | 0.642 | -1.4 | 17.4% (inactive) | -0.482 (inactive) | -0.000112 (inactive) | 0.00497 (inactive) | inactive | 0.152% (inactive)
COc1ccc2[nH]cc(C(=O)CN(C)CCc3ccc(OC)c(OC)c3)c2c1 | 516 | -15.4% (inactive) | -59.5% (inactive) | 137% | 0.922 | -0.876 | 1.1 | -14.6% (inactive) | -0.476 (inactive) | -7.3e-05 (inactive) | 0.00394 (inactive) | inactive | -1.18% (inactive)
Cc1ccc(N2C(=O)CC3(CC4C=CC3C4)C2=O)cc1 (stereo not given) | 637 | 6.2% (inactive) | -47.9% (inactive) | 115% | 1.62 | -0.359 | -0.765 | -2.09% (inactive) | -0.414 (inactive) | -3.6e-05 (inactive) | 0.00482 (inactive) | inactive | -4.98% (inactive)
CC1(C)Cc2c(c(N3CCCCC3)[nH]c(=S)c2C#N)CS1 | 574 | -7.8% (inactive) | -103% (inactive) | 151% | -0.509 | -1.94 | 0.0392 | -10.6% (inactive) | -0.479 (inactive) | -0.000148 (inactive) | 0.00629 (inactive) | inactive | 12.9% (inactive)
Nc1nnnn1N=C1CCCCC1 | 662 | -3.4% (inactive) | -120% (inactive) | 170% | 0.907 | -0.604 | -0.484 | -2.29% (inactive) | -0.493 (inactive) | -3.7e-05 (inactive) | 0.00643 (inactive) | inactive | 2.87% (inactive)
CCOC(=O)c1[nH]c2ccccc2c1N=CN(CC)CC | 684 | 0.2% (inactive) | -230% (inactive) | 160% | -0.555 | 0.832 | 0.765 | 1.9e-07% (inactive) | -0.472 (inactive) | -5.6e-05 (inactive) | 0.00609 (inactive) | inactive | -14.4% (inactive)
Cc1nnc2n(-c3ccccc3)c(=O)c3c4c(sc3n12)COC(C)(C)C4 | 526 | -14.8% (inactive) | -32.4% (inactive) | 98.4% | 0.218 | -0.0554 | -0.749 | 24% (inactive) | -0.48 (inactive) | 2.3e-05 (inactive) | 0.00589 (inactive) | inactive | 38.4% (inactive)
COCc1n[nH]c(=S)n1-c1cccc2ccccc12 | 533 | -1.3% (inactive) | -25.8% (inactive) | 173% | 0.455 | 0.388 | 0.964 | 5.95% (inactive) | -0.415 (inactive) | -4.6e-05 (inactive) | 0.00527 (inactive) | inactive | 4.29% (inactive)
Cc1ccc(S(=O)(=O)N(CC(O)CN(C)C)c2ccccc2)cc1 (stereo not given) | 534 | -13.1% (inactive) | -98.3% (inactive) | 180% | 0.563 | -0.408 | -0.341 | -6.59% (inactive) | -0.412 (inactive) | -7e-05 (inactive) | 0.00541 (inactive) | inactive | 2.93% (inactive)
N#CC1=C(N)OC2=C(C(=O)CCC2)[C@]12C(=O)N(CC(N)=O)c1ccccc12 | 485 | -9.7% (inactive) | -41.1% (inactive) | 130% | -0.751 | 0.747 | -0.43 | -7.28% (inactive) | -0.431 (inactive) | -3e-05 (inactive) | 0.00487 (inactive) | inactive | -0.197% (inactive)
Nc1nc2n(n1)C(c1ccc(F)cc1)CC(c1ccc(F)cc1)N2 (stereo not given) | 346 | -13.8% (inactive) | -43.3% (inactive) | 97% | -0.282 | 0.742 | -0.273 | 5.65% (inactive) | -0.457 (inactive) | -5.2e-05 (inactive) | 0.00499 (inactive) | inactive | 19.7% (inactive)
